Two molecules from ChEMBL document CHEMBL4715738, “In Vitro Antibacterial Activity of Curcumin-Polymyxin B Combinations against Multidrug-Resistant Bacteria Associated with Traumatic Wound Infections” (J Nat Prod, 2016) can be followed below.

Active and inactive are the calls of the source.

What is called MIC is the smallest concentration in the dilution series that meets the test's criterion for growth inhibition.

In series [1] the test system is Streptococcus pyogenes. Kind of series: Antibacterial activity against Streptococcus pyogenes SPY3 assessed as reduction in bacterial growth incubated for 24 hrs in presence of curcumin. The format is functional.
The test system of series [2] is Pseudomonas aeruginosa. In words: Antibacterial activity against Pseudomonas aeruginosa ATCC 27853 assessed as reduction in bacterial growth incubated for 24 hrs in presence of curcumin. Format: functional.
Series [3] relates to Enterococcus faecium. Kind of series: Synergistic antibacterial activity against vancomycin-resistant Enterococcus faecium OEF65 assessed as fractional inhibitory concentration index measured after 24 hrs in presence of curcumin by checkerboard assay. The format is functional. A digest of the protocol: (§1)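 FICI was derived from checkerboard MICs. Synergy was defined as FICI ≤ 0.5 and additive as FICI > 0.5−4.0. Where an MIC was not reached, the dilution above the maximum dose was used in the FICI calculation. Experiments were run in triplicate and reported as means.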

Series [4] relates to Escherichia coli. In words: Antibacterial activity against Escherichia coli EC2 harboring CTX-M-15 assessed as reduction in bacterial growth incubated for 24 hrs in presence of curcumin. Format: functional.
The test system of series [5] is Enterococcus faecium. Kind of series: Antibacterial activity against vancomycin-resistant Enterococcus faecium OEF65 assessed as reduction in bacterial growth incubated for 24 hrs in presence of curcumin. The format is functional.
Series [6] deals with Staphylococcus aureus. In words: Antibacterial activity against methicillin-resistant Staphylococcus aureus NCTC 12493 assessed as reduction in colony formation at MIC measured up to 24 hrs by time kill assay. Format: functional, organism-based. To be noted: time hrs <=24. A digest of the protocol: (§2)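 Time-kill in 10 mL Mueller-Hinton 2 broth, 37 °C with continuous agitation, 24 h. Inoculum was a 1/1000 dilution of a 16 h overnight culture, about 10^6 CFU/mL. Single agents at 1× MIC; combination at 1× MIC polymyxin B plus 0.5× MIC curcumin. Samples at 0, 2, 4, 6 and 24 h were serially diluted and plated on IsoSensitest agar for CFU/mL.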

Series [7] concerns Staphylococcus aureus. In words: Synergistic antibacterial activity against methicillin-resistant Staphylococcus aureus NCTC 12493 assessed as fractional inhibitory concentration index measured after 24 hrs in presence of curcumin by checkerboard assay. Format: functional. The method, boiled down: as §1
For series [8], the system named is Pseudomonas aeruginosa. In words: Synergistic antibacterial activity against Pseudomonas aeruginosa ATCC 27853 assessed as fractional inhibitory concentration index measured after 24 hrs in presence of curcumin by checkerboard assay. Format: functional. A digest of the protocol: (§3)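 FICI calculated from combination MICs; ≤0.5 taken as synergy and >0.5–4.0 as additive. Where an MIC was not reached, the dilution above the highest concentration tested was used in the calculation. Run in triplicate and reported as means.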

Series [9] relates to Streptococcus pyogenes. In words: Antibacterial activity against Streptococcus pyogenes SPY1 assessed as reduction in bacterial growth incubated for 24 hrs in presence of curcumin. Format: functional.
For series [10], the system named is Stenotrophomonas maltophilia. In words: Synergistic antibacterial activity against Stenotrophomonas maltophilia SMS01 assessed as fractional inhibitory concentration index measured after 24 hrs in presence of curcumin by checkerboard assay. The format is functional. A digest of the protocol:
as §3

The test system of series [11] is Pseudomonas aeruginosa. Kind of series: Synergistic antibacterial activity against Pseudomonas aeruginosa PA14 assessed as fractional inhibitory concentration index measured after 24 hrs in presence of curcumin by checkerboard assay. Format: functional. A digest of the protocol:
as §3

The test system of series [12] is Escherichia coli. Kind of series: Additive antibacterial activity against Escherichia coli NCTC 12241 assessed as fractional inhibitory concentration index measured after 24 hrs in presence of curcumin by checkerboard assay. The format is functional.
In series [13] the test system is Enterococcus faecium. In words: Antibacterial activity against vancomycin-resistant Enterococcus faecium OEF42 assessed as reduction in bacterial growth incubated for 24 hrs in presence of polymyxin B. The format is functional.
For series [14], the system named is Stenotrophomonas maltophilia. Kind of series: Antibacterial activity against Stenotrophomonas maltophilia SMS01 assessed as reduction in bacterial growth incubated for 24 hrs in presence of polymyxin B. The format is functional.
The subject of series [15] is Acinetobacter baumannii. In words: Antibacterial activity against Acinetobacter baumannii AB14 harboring OXA-23 clone 1 assessed as reduction in bacterial growth incubated for 24 hrs in presence of polymyxin B. The format is functional.
In series [16] the test system is Acinetobacter baumannii. Kind of series: Antibacterial activity against Acinetobacter baumannii ATCC 19606 assessed as reduction in bacterial colony formation at 0.5 fold MIC measured after 24 hrs by time kill assay. The format is functional, organism-based. To be noted: ATCC 19606 = CIP 70.34 = JCM 6841. The method, boiled down:
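Time-kill in Mueller-Hinton 2 broth. Inoculum was a 1/1000 dilution of a 16 h overnight culture, about 10^6 CFU/mL, 10 mL per tube. Arms were each agent alone at ×1 MIC, or the combination at ×1 MIC plus ×0.5 MIC partner. Incubated at 37 °C with continuous agitation for 24 h. Samples taken at 0, 2, 4, 6 and 24 h, serially diluted and plated on IsoSensitest agar for CFU counts.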

The subject of series [17] is Staphylococcus aureus. In words: Bactericidal activity against methicillin-resistant Staphylococcus aureus NCTC 12493 assessed as log reduction in colony forming units at 0.5 fold MIC measured after 24 hrs in presence of polymyxin B at MIC by time kill assay. The format is functional. A digest of the protocol:
as §2

Series [18] relates to Staphylococcus aureus. In words: Potentiation of polymyxin B-induced antibacterial activity against Staphylococcus aureus ATCC 25923 assessed as fold reduction in polymyxin B MIC measured after 24 hrs in presence of polymyxin B by checkerboard assay. The format is functional.
Series [19] has as its system Staphylococcus aureus. Kind of series: Antibacterial activity against Staphylococcus aureus ATCC 25923 assessed as reduction in bacterial growth incubated for 24 hrs in presence of polymyxin B. The format is functional.
In series [20] the test system is Pseudomonas aeruginosa. Kind of series: Potentiation of polymyxin B-induced antibacterial activity against Pseudomonas aeruginosa PAO1 assessed as fold reduction in polymyxin B MIC measured after 24 hrs in presence of polymyxin B by checkerboard assay. The format is functional.
Series [21] relates to Enterococcus faecium. In words: Potentiation of polymyxin B-induced antibacterial activity against vancomycin-resistant Enterococcus faecium OEF65 assessed as fold reduction in polymyxin B MIC measured after 24 hrs in presence of polymyxin B by checkerboard assay. The format is functional.
Series [22] relates to Stenotrophomonas maltophilia. Kind of series: Antibacterial activity against Stenotrophomonas maltophilia SMB07 assessed as reduction in bacterial growth incubated for 24 hrs in presence of polymyxin B. Format: functional.
Series [23] has as its system Staphylococcus aureus. Kind of series: Antibacterial activity against methicillin-resistant Staphylococcus aureus NCTC 12493 assessed as reduction in bacterial growth incubated for 24 hrs in presence of polymyxin B. The format is functional.
The next series has as its system HaCaT. In words: Cytotoxicity against human HaCaT cells at 174 uM measured after 4 hrs by CyTox 96 nonradioactive assay relative to control. Format: cell-based.
For series [24], the system named is Stenotrophomonas maltophilia. Kind of series: Bactericidal activity against Stenotrophomonas maltophilia NCTC 102586 assessed as bacterial cell death at 0.5 fold MIC measured after 4 to 6 hrs in presence of polymyxin B at MIC by time kill assay relative to control. The format is functional. To be noted: time 4-6 hrs. The method, boiled down:
as §2

For series [25], the system named is Streptococcus pyogenes. In words: Antibacterial activity against Streptococcus pyogenes SPY1 assessed as reduction in bacterial growth incubated for 24 hrs in presence of polymyxin B. The format is functional.

With `CC[C@H](C)CCCCC(=O)N[C@@H](CCN)C(=O)N[C@H](C(=O)N[C@@H](CCN)C(=O)N[C@H]1CCNC(=O)[C@H]([C@@H](C)O)NC(=O)[C@H](CCN)NC(=O)[C@H](CCN)NC(=O)[C@H](CC(C)C)NC(=O)[C@@H](Cc2ccccc2)NC(=O)[C@H](CCN)NC1=O)[C@@H](C)O.O=S(=O)(O)O`, the MIC in the series on Streptococcus pyogenes [1] worked out at 0.79 µM; with Pseudomonas aeruginosa [2], 6 nM; in the series on Escherichia coli [4], 0.024 µM; in the series on Enterococcus faecium [5], 1.5 µM; in the series with Streptococcus pyogenes [9], 0.19 µM. The “fractional inhibitory concentration index (FICI)” value in the series with Enterococcus faecium [3] is reported as 0.281; in the series on Staphylococcus aureus [7], 0.031; with Pseudomonas aeruginosa [8], 0.079; in [10], 0.012; in the series on Pseudomonas aeruginosa [11] it was 0.023; with Escherichia coli [12], 0.52. For the same molecule, the result in the series on Staphylococcus aureus [6] was inactive.

As to `COc1cc(/C=C/C(=O)CC(=O)/C=C/c2ccc(O)c(OC)c2)ccc1O` [CURCUMIN], the MIC in the series with Enterococcus faecium [13] came out at 22 µM; in [14], 22 µM; with Acinetobacter baumannii [15], 174 µM; in the series on Staphylococcus aureus [19], 87 µM; in [22], 22 µM; in the series on Staphylococcus aureus [23], 43 µM. Besides, the MIC with Streptococcus pyogenes [25] was found to be 43 µM. Further, in the series on Acinetobacter baumannii [16], the outcome was inactive. Moreover, the Activity in the series on Staphylococcus aureus [17] was more than 3 log10CFU/ml; with HaCaT it was 34%; in [24], 100%. The “fold change (FC)” value with Staphylococcus aureus [18], in the series on Pseudomonas aeruginosa [20] and with Enterococcus faecium [21] was 3 in each case.
